# According to PMC8068092 (Molecular pharmaceutics, 2020):
# Assays:
# [1] = tested on: MDA-MB-468 (mtp53 R273H) and MCF7 (wtp53) xenografts; test: NIRF imaging in mice bearing bilateral MCF7/MDA-MB-468 xenografts; assay type: in vivo, mouse
# [2] = tested on: MDA-MB-468 shp53 cells (mtp53 R273H knockdown); test: Cy5p53Tet uptake with and without shRNA depletion of mtp53; assay type: cell-based, human; details: 500 nM; for Reduction of Cy5p53Tet signal (relative ROI intensity) on depletion of mtp53: knockdown vs control
# Summary of the method: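 MDA-MB-468 shp53 knockdown induced with 8 μg/mL doxycycline for 7 days; p53 depletion checked by Western blot. Cells seeded at 2 × 10^5 per well 1 day before, then given 500 nM Cy5-peptide at 37 °C for 30 min, 2 h, 4 h or 24 h. Peptide removed, cells PBS-washed, Hoechst-stained (1 μg/mL, 5 min), confocal Z-stacks at 60×. Three independent experiments; mean + SEM, two-tailed t-test.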
# [3] = tested on: MDA-MB-468 cells (mtp53 R273H) compared to MCF7 cells (wtp53); test: Cy5p53Tet cellular uptake by live cell imaging; assay type: cell-based, human; details: 500 nM, 2 h incubation, 37 °C; confocal microscopy, Nikon Element analysis, at least 200 cells per sample
# [4] = tested on: MDA-MB-468 cells (mtp53) compared to MCF7 cells (wtp53); test: Cy5p53Tet cellular uptake by flow cytometry; assay type: cell-based, human; details: 2 h, 37 °C
# Summary of the method: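 MCF7 and MDA-MB-468 cells in DMEM with 10% FBS, seeded at 5 × 10^5 per well and held at 37 °C overnight. Medium swapped for vehicle, 100 or 500 nM Cy5-peptide for 2 h at 37 °C. Cells washed, trypsinized, pelleted and resuspended in PBS. 2 × 10^4 events per sample; geometric MFI taken.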
# [5] = tested on: MDA-MB-468 cells (mtp53 R273H); test: Peptide cytotoxicity assay; assay type: cell-based, human; details: 500 nM Cy5p53Tet, 24 h, three independent experiments
# Summary of the method: (§1)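 Cells (1.25 × 10^5, 12-well) seeded the day before at 37 °C, then given 500 nM Cy5-peptide for 24 h. MTT (5 mg/mL solution) added for 1 h at 37 °C. Product dissolved in 0.04 N HCl/isopropanol, 5 min in the dark at room temperature. Absorbance read at 550 nm minus 620 nm background. Three independent experiments; mean ± SEM, t-test.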
# [6] = tested on: MCF-10A nonmalignant human mammary epithelial cells (wtp53); test: Peptide cytotoxicity assay; assay type: cell-based; details: 500 nM Cy5p53Tet, 24 h, three independent experiments
# [7] = tested on: HCC70 cells (mtp53 R248Q); test: Peptide cytotoxicity assay; assay type: cell-based, human; details: 500 nM Cy5p53Tet, 24 h, three independent experiments
# Summary of the method: as §1
# MCF7 cells (wtp53) = test: Peptide cytotoxicity assay; assay type: cell-based, human; details: 500 nM Cy5p53Tet, 24 h, three independent experiments
# Summary of the method: as §1
# [8] = after intravenous administration, IVIS Spectrum
substance,measurement,setting,value
H-CysCy5-RKKRRQRRGEYFTLQIRGRER-FEMFRELNEALELK-OH [Cy5p53Tet],In vivo NIRF signal in MCF7 tumors,[1]; [8],no signal was present
same,In vivo NIRF signal in MDA-MB-468 tumors,[1]; [8],clearly observed
same,Signal in healthy tissues (whole-body and resected tissue images),"[1]; liver, large intestines, small intestines, three mice",significantly high levels of the signal in several healthy tissues
same,Reduction of Cy5p53Tet signal (relative ROI intensity) on depletion of mtp53,[2]; 30 min incubation,61%
same,Reduction of Cy5p53Tet signal (relative ROI intensity) on depletion of mtp53,[2]; 2 h incubation,63%
same,Reduction of Cy5p53Tet signal (relative ROI intensity) on depletion of mtp53,[2]; 4 h incubation,67%
same,Difference of Cy5p53Tet signal between knockdown and control cells,[2]; 24 h incubation,no statistically significant difference
same,Uptake of Cy5p53Tet in MDA-MB-468 cells compared to MCF7 cells,[3],twofold higher uptake
same,"Geometric MFI, fold more uptake in MDA-MB-468 than in MCF7 cells",[4]; 100 nM Cy5p53Tet,1.58 fold
same,"Geometric MFI, fold more uptake in MDA-MB-468 than in MCF7 cells",[4]; 500 nM Cy5p53Tet,1.65 fold
same,Reduction of mitochondrial activity (MTT),[5],10.6%
same,Reduction of mitochondrial activity (MTT),[6],No significant reduction of mitochondrial activity
same,Reduction of mitochondrial activity (MTT),[7],13.6%
same,Reduction of mitochondrial activity (MTT),MCF7 cells (wtp53),9.8%
